Measurements as given in ChEMBL document CHEMBL1126984, “o-phenylphenols: potent and orally active leukotriene B4 receptor antagonists” (J Med Chem, 1993).

Legend:
Cavia porcellus [1] = organism: Cavia porcellus; experiment: Inhibition of LTB4-induced contraction of guinea pig lung parenchyma strips; format: functional
Leukotriene B4 receptor [2] = biological target: T1, Leukotriene B4 receptor (Homo sapiens, UniProt Q9NPC1+Q15722); experiment: Inhibition of [3H]LTB4 receptor binding in human neutrophils; format: protein assay
[3] = biological target: Leukotriene B4 receptor (Cavia porcellus); experiment: Inhibition of [3H]LTB4 receptor binding in guinea pig lung membrane
Leukotriene B4 receptor [4] = biological target: T1, Leukotriene B4 receptor; experiment: Inhibition of LTB4-induced human neutrophil CD11b/CD18 integrin up-regulation; format: functional
Cavia porcellus [5] = experiment: In vivo antagonistic activity against LTB4 induced airway obstruction in guinea pig following intravenous administration; format: functional
In short: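 Guinea pigs dosed intravenously 5 min before a 3.0 µg/kg iv LTB4 challenge. Animals killed 1 min after challenge. Excised lung gas volume (ELGV) measured as the index of airway obstruction severity. Means ± SEM, 3-14 guinea pigs per group; ED50 in mg/kg.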

Cavia porcellus [6] = experiment: In vivo antagonistic activity against LTB4 induced airway obstruction in guinea pig following oral administration; format: functional
In short: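 Guinea pigs dosed orally 2 h before a 3.0 µg/kg iv LTB4 challenge. Animals killed 1 min after challenge. Excised lung gas volume (ELGV) measured as the index of airway obstruction severity. Means ± SEM, 3-14 guinea pigs per group.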

IC50 (Leukotriene B4 receptor [2]) | Ki [3] | IC50 (Leukotriene B4 receptor [4]) | SMILES | pKB (Cavia porcellus [1]) | ED50 (Cavia porcellus [5]) | ED50 (Cavia porcellus [6])
0.0093 µM | 0.0142 µM | 0.161 µM | CCCc1cc(CC)c(OCCCCCC(C)(C)c2nn[n-]n2)cc1O.[Na+] | 7.6 |  | 
 |  |  | CCOc1cc(CC)c(OCCCCCC(C)(C)c2nn[n-]n2)cc1O.[Na+] | 6.6 |  | 
0.453 µM | 0.196 µM |  | CCc1cc(-c2ccccn2)c(O)cc1OCCCCCC(C)(C)c1nn[n-]n1.[Na+] |  |  | 
0.0332 µM | 0.0769 µM |  | CCc1cc(-c2cccc(C(F)(F)F)c2)c(O)cc1OCCCCCC(C)(C)c1nn[n-]n1.[Na+] |  |  | 
 |  |  | CCc1cc(C(C)=O)c(O)cc1OCCCCCC(C)(C)c1nn[n-]n1.[Na+] | 6.7 |  | 
 |  |  | CCc1cc(-c2ccccc2)c(O)cc1OCCCCCC(C)(C)c1nn[n-]n1.[Na+] | 8.3 | 0.05 mg/kg | 0.7 mg/kg
 |  |  | CCc1cc(-c2ccc(F)cc2)c(O)cc1OCCCCCC(C)(C)c1nn[n-]n1.[Na+] | 8.3 | 0.03 mg/kg | 0.56 mg/kg
0.0158 µM | 0.0859 µM |  | CCc1cc(-c2ccc(N(C)C)cc2)c(O)cc1OCCCCCC(C)(C)c1nn[n-]n1.[Na+] |  |  | 
